# Assay results from different studies.
# Protocols differ between the studies behind these lines.
# Target: Mu-type opioid receptor (Oprm1, Rattus norvegicus, UniProt P33535)
SMILES,test,setting,Ki [nM]
NC(N)=Nc1ccc2[nH]c3c(c2c1)C[C@@]1(O)[C@H]2Cc4ccc(O)c5c4[C@@]1(CCN2CC1CC1)[C@H]3O5,"ligand displacement, radioligand",cell membranes,9.04
C[C@@H](NC(=O)[C@@H](N)Cc1ccc(O)cc1)C(=O)NCC(=O)N[C@H](CC(=O)NNC(=O)C[C@H](Cc1ccccc1)NC(=O)CNC(=O)[C@@H](C)NC(=O)[C@@H](N)Cc1ccc(O)cc1)Cc1ccccc1,"ligand displacement, radioligand",,1.1
Oc1cccc([C@]23CCC[C@H]([C@H]2O)N(CC=Cc2ccccc2)CC3)c1,"ligand displacement, radioligand",,0.74
Cc1cc(O)cc(C)c1C[C@H](N)C(=O)N[C@H](CCCNC(=N)N)C(=O)N[C@@H](Cc1c(C)cccc1C(C)C)C(=O)N[C@@H](CCCCN)C(N)=O,"ligand displacement, radioligand",cell membranes,0.155
Cc1cc(O)cc(C)c1C[C@H](N)C(=O)N1CCc2ccc(Cc3cccc([N+](=O)[O-])c3)cc2C1,"ligand displacement, radioligand",cell membranes,3.1
CCCC[C@@H](NC(=O)[C@@H](N)Cc1ccc(O)cc1)C(=O)NCC(=O)N[C@@H](Cc1ccc(F)cc1)C(=O)N(C)CCC[C@@]1(c2ccc(F)cc2)OCc2cc(C#N)ccc21,cell-free assay,,16
Cc1cc(O)cc(C)c1C[C@H](N)C(=O)N[C@H](CCCNC(=N)N)C(=O)N[C@@H](Cc1c[nH]c2ccccc12)C(=O)N[C@@H](CCCCN)C(N)=O,"ligand displacement, radioligand",cell membranes,0.0991
Cc1cc(O)cc(C)c1C[C@H](N)C(=O)N1CCc2ccc(Cc3ccc([N+](=O)[O-])cc3)cc2C1,"ligand displacement, radioligand",cell membranes,2.6
Cc1cc(C)c(C[C@H](NC(=O)[C@@H](CCCNC(=N)N)NC(=O)[C@@H](N)Cc2c(C)cc(O)cc2C)C(=O)N[C@@H](CCCCN)C(N)=O)c(C)c1,"ligand displacement, radioligand",cell membranes,0.158
Cc1cc(O)cc(C)c1C[C@H](N)C(=O)N1CCc2ccc(Cc3ccccc3[N+](=O)[O-])cc2C1,"ligand displacement, radioligand",cell membranes,10
C[C@@H](NC(=O)[C@@H](N)Cc1ccc(O)cc1)C(=O)NCC(=O)N[C@@H](Cc1ccc(Cl)cc1)C(=O)N(C)CCC[C@@]1(c2ccc(F)cc2)OCc2cc(C#N)ccc21,cell-free assay,,7
Cc1cc(O)cc(C)c1C[C@H](N)C(=O)N1CCc2ccc(Cc3ccccc3N)cc2C1,"ligand displacement, radioligand",cell membranes,2.1
Cc1cc(O)cc(C)c1C[C@H](C)C(=O)N[C@@H]1C/C=C\CC[C@@H](C(N)=O)NC(=O)[C@H](Cc2ccccc2)NC(=O)[C@H](Cc2ccccc2)NC1=O,"ligand displacement, radioligand",cell membranes,7.44
Cc1cc(O)cc(C)c1C[C@H](N)C(=O)N1Cc2ccccc2CC1C(=O)NCC(=O)NC(Cc1ccc(Cl)cc1)C(=O)N(C)CCC[C@@]1(c2ccc(F)cc2)OCc2cc(C#N)ccc21 (stereo in doubt),cell-free assay,,35
